Where “and” joins values, the source holds several entries; their conditions need not be identical. Equal values may be shown once. Read-outs that look alike come from different tables or passages of the source.
Experiments:
human M1Rs = molecular target: T1, human M1Rs (Homo sapiens, UniProt P11229); assay: M1R phosphoinositide hydrolysis; format: cell-based
T1 sequence (P11229 1-460): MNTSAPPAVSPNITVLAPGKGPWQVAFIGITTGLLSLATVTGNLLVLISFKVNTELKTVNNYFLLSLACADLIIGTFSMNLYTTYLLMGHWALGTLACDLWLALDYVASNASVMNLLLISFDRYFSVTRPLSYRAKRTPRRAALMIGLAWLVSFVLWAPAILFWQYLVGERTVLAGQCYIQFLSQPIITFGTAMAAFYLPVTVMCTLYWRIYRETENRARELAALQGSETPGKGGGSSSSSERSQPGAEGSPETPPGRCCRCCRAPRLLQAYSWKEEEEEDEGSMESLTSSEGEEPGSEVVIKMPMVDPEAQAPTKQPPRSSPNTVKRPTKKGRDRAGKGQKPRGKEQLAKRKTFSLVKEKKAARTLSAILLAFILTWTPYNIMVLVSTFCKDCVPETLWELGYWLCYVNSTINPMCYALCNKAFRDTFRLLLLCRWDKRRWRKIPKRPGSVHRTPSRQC

NET = details: cited from earlier work
human M1R [1] = molecular target: T2, human M1R (Homo sapiens, UniProt P11229); format: binding; details: for Displacement of radioligand at M1Rs at highest concentration: 100 μM
T2 sequence (P11229 1-460): T1 sequence (P11229 1-460)

human M2R [2] = molecular target: T3, human M2R (Homo sapiens, UniProt P08172); assay: M2R β-arrestin recruitment; format: cell-based
T3 sequence (P08172 1-466): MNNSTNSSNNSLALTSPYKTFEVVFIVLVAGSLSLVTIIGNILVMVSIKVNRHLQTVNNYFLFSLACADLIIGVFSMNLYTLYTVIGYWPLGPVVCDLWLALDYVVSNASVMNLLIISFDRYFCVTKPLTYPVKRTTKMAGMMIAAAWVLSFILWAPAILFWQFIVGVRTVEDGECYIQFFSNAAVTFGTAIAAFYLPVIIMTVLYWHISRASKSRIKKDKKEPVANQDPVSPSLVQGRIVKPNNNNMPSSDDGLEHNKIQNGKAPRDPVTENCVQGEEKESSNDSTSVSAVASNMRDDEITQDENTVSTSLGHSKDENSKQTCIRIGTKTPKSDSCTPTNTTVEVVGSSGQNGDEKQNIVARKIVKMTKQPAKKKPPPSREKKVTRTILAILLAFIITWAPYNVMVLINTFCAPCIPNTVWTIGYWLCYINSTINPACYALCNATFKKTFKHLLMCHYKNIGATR

human M2R [3] = molecular target: T3, human M2R; assay: M2R cAMP signaling; format: cell-based
DAT = details: cited from earlier work
[4] = cited from earlier work
human M2R [5] = molecular target: T3, human M2R; assay: [3H]scopolamine radioligand competition binding at M2R; details: for Ki: read-out: Ki at M2Rs; for Ki / Displacement of radioligand at M2Rs at highest concentration: full dose-response competition binding; for Displacement of radioligand at M2Rs at highest concentration: 100 μM
human M1R [6] = molecular target: T2, human M1R; details: cited from earlier work
[7] = system: human M1Rs, M2Rs, M3Rs, M4Rs, and M5Rs; assay: Initial [3H]scopolamine displacement screen at each of the five MR subtypes; format: binding; details: screened at 1 and 10 μM
Outline: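 HEK293 cells (passage <20), lipid-transfected with human M1–M5 receptor cDNA; membranes harvested ~48 h later and stored at -80 °C. […] Filtered on GF/B, washed with ice-cold 50 mM Tris pH 7.4, scintillation counted. Affinities estimated from these two concentrations; N=2.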

[8] = cited from earlier work; remark: listed apart in the source
[9] = α-PVP confirmed as only stimulant responsible for intoxication; cited from earlier work
[10] = full dose-response competition binding

CCCCC(C(=O)c1ccccc1)N1CCCC1 (stereo not drawn) [α-PHP, α-pyrrolidinohexiophenone]
pKb, inhibition of M1R-IP1 production caused by oxotremorine (human M1Rs; EC80 oxotremorine (500 nM)): 5.86 ± 0.35
Functional activity at M1R-inositol phosphate signaling pathway (human M1Rs; maximal effect lower than basal signaling): inverse agonist activity
Kb (human M1Rs; read-out: Kb, inhibition of M1R-IP1 production caused by oxotremorine, EC80 oxotremorine (500 nM)): 1400 nM and 1380 nM
Fold higher affinity at NET than α-PPP (NET): 6 fold
Fold increase in M1R affinity from α-PPP (human M1R [1]; ratio of Ki values): 121 fold
Ki (human M1R [1]; read-out: Ki at M1Rs, full dose-response competition binding): 1600 nM
pKb, inhibition of oxotremorine-stimulated β-arrestin recruitment (human M2R [2]; EC80 oxotremorine (10 μM)): 6.30 ± 0.12
Functional activity at M2R-β-arrestin recruitment (human M2R [2]; relative to basal signaling): inverse agonist
pKb, inhibition of M2R stimulation by oxotremorine (cAMP) (human M2R [3]): 6.92 ±0.03
Functional activity at M2R-cAMP signaling pathway (human M2R [3]; maximal effect above forskolin alone): inverse agonist
Kb (human M2R [3]; read-out: Kb, inhibition of M2R stimulation by oxotremorine (cAMP)): 120 nM
Fold higher affinity at DAT than α-PPP (DAT): 81 fold
Blood concentration, fatal cases ([4]; fatal cases, as high as): ≤ 2860 nM
Blood concentration, non-fatal case ([4]; male admitted to hospital after inhaling only α-PHP): 1280 nM
Serum concentration, non-fatal case ([4]; patient admitted to hospital after taking α-PHP): 710 nM
Fold increase in M2R affinity compared to α-PPP (human M2R [5]; ratio of Ki values): 302 fold
Ki (human M2R [5]): 251 nM

CCCCC(C(=O)c1ccc2c(c1)OCO2)N1CCCC1 (stereo not drawn) [MDPHP, 3,4-methylenedioxy-α-pyrrolidinohexiophenone]
Estimated pKi at M1R (human M1R [1]): 5.44
Ki (human M1R [1]; read-out: Estimated Ki at M1Rs, estimated from 1 and 10 μM screens): 3630 nM

CC(C(=O)c1ccccc1)N1CCCC1 (stereo not drawn) [α-PPP, α-pyrrolidinopropiophenone]
Affinity at M1Rs (initial experiments) (human M1R [6]): nil affinity
Displacement of radioligand at M1Rs at highest concentration (human M1R [1]; [10]): less than 50%
Displacement of 1 nM [3H]scopolamine from each of the MR subtypes [7]: < 5%
Displacement of radioligand at M2Rs at highest concentration (human M2R [5]): less than 50%

CCCCCCC(C(=O)c1ccccc1)N1CCCC1 (stereo not drawn) [α-PV9, α-pyrrolidinooctanophenone, reference compound]
Effect on mitochondrial activity and cellular membranes [8]: potently decreased mitochondrial activity and severely damaged cellular membranes

CNC(C)C(=O)c1ccc(Br)cc1 (stereo not shown) [4-bromomethcathinone, reference compound]
Affinity at M1Rs (initial experiments) (human M1R [6]): nil affinity

CCCC(C(=O)c1ccc2c(c1)OCO2)N1CCCC1 (stereo not shown) [MDPV, 3,4-methylenedioxypyrovalerone]
Effect on mitochondrial activity and cellular membranes [8]: not observed
Estimated pKi at M1R (human M1R [1]): 5.06

CCC(C(=O)c1ccccc1)N1CCCC1 (stereo not drawn) [α-PBP, α-pyrrolidinobutiophenone]
Displacement of radioligand at M1Rs at highest concentration (human M1R [1]; [10]): less than 50%
Displacement of 1 nM [3H]scopolamine from each of the MR subtypes [7]: < 5%
Displacement of radioligand at M2Rs at highest concentration (human M2R [5]): less than 50%
Ki (human M2R [5]; interpolated): 40000 nM

CC(C(=O)c1ccc2c(c1)OCO2)N1CCCC1 (stereo not drawn) [MDPPP, 3,4-methylenedioxy-α-pyrrolidinopropiophenone]
Affinity at M1Rs (initial experiments) (human M1R [6]): nil affinity

CCCCCC(C(=O)c1ccc2c(c1)OCO2)N1CCCC1 (stereo not drawn) [MDPHPP, 3,4-methylenedioxy-α-pyrrolidinoheptaphenone]
Estimated pKi at M1R (human M1R [1]): 5.22

CCCC(C(=O)c1ccccc1)N1CCCC1 (stereo not drawn) [α-PVP, α-pyrrolidinopentiophenone]
Patients presenting with tachycardia [9]: 80%
Serum concentration, non-fatal cases ([4]; non-fatal cases, as high as): ≤ 2600 nM
Concentration, postmortem cases ([4]; postmortem cases, as high as): ≤ 86000 nM
Fold increase in M2R affinity compared to α-PBP (human M2R [5]; ratio of Ki values): 49 fold
Fold increase in M2R affinity compared to α-PPP (human M2R [5]; ratio of Ki values): 89 fold
Ki (human M2R [5]): 824 nM

O=C1CCCN1CC#CCN1CCCC1 [oxotremorine, reference compound]
EC80, IP1 production (human M1Rs): 500 nM
EC80, β-arrestin recruitment (human M2R [2]; concentration used in antagonist tests): 10000 nM
EC50 (human M2R [3]): 28.8 nM
EC80, decrease of forskolin-stimulated cAMP production (human M2R [3]; 10 μM forskolin): 130 nM

Reference: PMC7104417 (ACS chemical neuroscience, 2020)
